The text below walks through data of ChEMBL document CHEMBL4622928, “Discovery of 5-(4-methylpiperazin-1-yl)-2-nitroaniline derivatives as a new class of SIRT6 inhibitors” (Bioorg Med Chem Lett, 2020).

pIC50: −log10 of the molar value.

The term pIC50 denotes the negative decadic logarithm of the IC50, by convention in mol/L. Low values mean a large IC50, high ones a small IC50.

Series [1] concerns the target T1, NAD-dependent protein deacylase sirtuin-6 (Homo sapiens, UniProt Q8N6T7). Description: Inhibition of SIRT6 (unknown origin) using Ac-RYQK(Ac)-AMC as substrate by Fluor de Lys assay.
Series [2] is described as follows: Toxicity in mouse model of type-2 diabetes mellitus assessed as effect on body weight at 7.5 to 30 mg/kg, ip. It counts as organism-based. To be noted: in vivo. Summed up:
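High-fat-diet-fed mice served as the type 2 diabetes model. Compound was given by intraperitoneal injection, and blood glucose and body weight were followed over time.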

Series [3] can be described thus: Toxicity in mouse assessed as change in blood glucose level. In outline:
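Normal (non-diabetic) mice were dosed, and blood glucose and body weight were tracked over the study.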

The target of the next series is T2, Histone deacetylase 7 (Homo sapiens, UniProt Q8WUI4).
T2 sequence (Q8WUI4 whole entry): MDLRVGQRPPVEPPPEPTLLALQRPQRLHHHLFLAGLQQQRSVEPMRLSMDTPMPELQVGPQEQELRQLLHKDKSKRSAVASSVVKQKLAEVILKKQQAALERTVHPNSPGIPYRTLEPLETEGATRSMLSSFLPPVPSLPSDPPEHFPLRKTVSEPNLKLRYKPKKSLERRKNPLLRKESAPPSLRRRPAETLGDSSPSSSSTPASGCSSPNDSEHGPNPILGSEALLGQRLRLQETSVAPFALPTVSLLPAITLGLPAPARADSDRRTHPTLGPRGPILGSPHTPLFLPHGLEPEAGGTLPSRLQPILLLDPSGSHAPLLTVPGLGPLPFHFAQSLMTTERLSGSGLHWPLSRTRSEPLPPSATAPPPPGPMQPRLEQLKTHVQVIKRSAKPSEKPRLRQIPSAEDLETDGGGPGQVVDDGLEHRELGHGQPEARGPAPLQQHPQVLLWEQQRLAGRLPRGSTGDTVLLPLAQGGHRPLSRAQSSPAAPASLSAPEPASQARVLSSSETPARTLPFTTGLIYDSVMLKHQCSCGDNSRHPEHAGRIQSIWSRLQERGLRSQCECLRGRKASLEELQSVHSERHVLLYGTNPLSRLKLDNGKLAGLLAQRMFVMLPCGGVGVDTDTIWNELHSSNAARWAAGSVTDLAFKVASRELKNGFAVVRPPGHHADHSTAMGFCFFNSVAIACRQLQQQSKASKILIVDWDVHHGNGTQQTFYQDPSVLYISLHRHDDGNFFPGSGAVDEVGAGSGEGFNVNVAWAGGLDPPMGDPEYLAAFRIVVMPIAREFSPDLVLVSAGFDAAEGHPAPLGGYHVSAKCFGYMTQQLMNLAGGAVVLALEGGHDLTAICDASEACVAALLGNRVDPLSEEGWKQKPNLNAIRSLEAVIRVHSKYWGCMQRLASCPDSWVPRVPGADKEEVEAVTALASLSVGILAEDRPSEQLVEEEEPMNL
Description: Inhibition of HDAC7 (unknown origin). In outline: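 Each deacetylase was run in a Fluor de Lys (FDL) fluorogenic deacetylation assay as a selectivity screen, with compound tested at concentrations up to 200 μM. IC50 was estimated from the dose-response.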

Series [4] addresses T1, NAD-dependent protein deacylase sirtuin-6. In words: Inhibition of SIRT6 in human BxPC3 cells assessed as increase in H3K9Ac expression measured after 48 hrs by Western blot analysis. It is filed as cell-based. The note with it: BXPC-3. In outline: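 BxPC-3 cells were exposed to 0.78, 1.56, 3.13, 6.25, 12.5 and 25 μM compound for 48 h. Histone H3K9ac and H3K18ac levels were then assessed by western blot, with β-actin as the loading control. Acetylation increase is read as cellular SIRT6 deacetylase inhibition.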

T1 sequence (Q8N6T7 whole entry): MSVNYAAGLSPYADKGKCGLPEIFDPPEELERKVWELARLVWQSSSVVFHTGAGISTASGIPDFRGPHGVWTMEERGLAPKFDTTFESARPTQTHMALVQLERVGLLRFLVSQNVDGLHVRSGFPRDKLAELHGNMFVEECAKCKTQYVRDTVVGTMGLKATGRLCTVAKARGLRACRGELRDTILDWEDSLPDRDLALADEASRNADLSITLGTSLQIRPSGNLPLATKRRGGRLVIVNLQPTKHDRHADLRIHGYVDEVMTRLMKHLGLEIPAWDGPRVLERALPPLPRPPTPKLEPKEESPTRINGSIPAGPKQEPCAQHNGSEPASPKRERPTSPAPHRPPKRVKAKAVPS

`CN1CCN(c2ccc([N+](=O)[O-])c(N)c2)CC1`: the pIC50 in series [1] is 5.31; on Histone deacetylase 7, below 3.70. Also, the Activity result in series [2] and in series [3] was “Non-Toxic” in each case. The inhibition result in series [4] was “Dose-dependent effect”.
